Entries after “also recorded” stand apart in the source; their conditions may differ.
Key:
Type in all cases: cell-based
[1] = test system: caspase-3; assay: Caspase-3 activity assay; settings: B16-F10 cells, 24 h treatment, Caspase-3 assay kit
Method in brief: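 B16-F10 cells were seeded at 5 × 10^5 per well and cultured overnight. They were then exposed to test peptides for 24 h, and caspase-3 activity was measured with a commercial caspase-3 activity kit.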

[2] = test system: B16-F10 cells; settings: 5 µM, 1 h
[3] = test system: B16-F10 cells; assay: Cell cycle assay; settings: CPT 5 µM, AAM analogs 5 µM, conjugates 5 µM, 1 h at pH 5.5, then 24 h, n = 3
[4] = test system: B16-F10 cells; assay: Endosomal escape, co-localization with LysoTracker Red; settings: 5 µM, pH 5.5, 15 min then further 15, 30 and 60 min, ImageJ
Method in brief: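 Cells were exposed to a FAM-labelled test peptide (5 µM) at pH 5.5 for 15 min, taken as 0 min, then incubated a further 15, 30 or 60 min. Medium was removed and lysosomes were stained with LysoTracker Red (100 nM, 30 min). After confocal imaging, co-localisation was quantified as Pearson's correlation coefficient (R).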

[5] = test system: B16-F10 cells; assay: LDH release assay; settings: 1 h, pH 7.4 or 5.5, CytoTox-ONE kit, n = 3
[6] = test system: B16-F10 cells; assay: PI uptake assay; settings: 10 µM
Method in brief: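 B16-F10 cells (6 × 10^4) were seeded in glass-bottomed dishes and cultured overnight. End point: 1 h exposure to 10 µM test agent at pH 5.5 or 7.4, then fresh DMEM with PI (1 µg/ml) for 10 min before confocal imaging. Kinetics: 10 µM agent was added to DMEM containing PI (1 µg/ml) at pH 5.5, with images taken every 1 min for 30 min.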

[7] = test system: B16-F10 cells; assay: Short-term cytotoxicity, MTT, 1 h; settings: 1 h incubation, serum-free medium, different pH values, n = 3
Method in brief: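 B16-F10 cells were seeded at 1 × 10^4 per well and cultured overnight. They were incubated 1 h with test compounds at different pH values, and viability was assessed by MTT. Membrane-lytic reference peptides served as positive controls. Data are from three independent experiments, given as mean ± SD.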

[8] = test system: erythrocyte suspension; assay: Hemolysis assay; settings: 10% (v/v) mouse erythrocytes in PBS, 1 h, 37 °C, absorbance at 450 nm
Method in brief: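 Heparinised whole mouse blood was centrifuged at 1,000 × g for 15 min. The pellet was washed three times with PBS and resuspended to 10% (v/v) in PBS. Suspension was mixed with test compounds for 1 h at 37 °C, then centrifuged, and supernatant absorbance was read at 450 nm. PBS defined 0% and 0.1% Triton X-100 defined 100% hemolysis.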

## CC[C@@]1(O)C(=O)OCc2c1cc1n(c2=O)Cc2cc3ccccc3nc2-1 [CPT, camptothecin]
[1]
  caspase-3 activation: significantly activated caspase-3
[2]; pH 7.4 or 5.5, near UV excitation
  cellular uptake of CPT and peptide-CPT conjugates (blue fluorescence, confocal): distinction of fluorescence intensity between pH 7.4 and pH 5.5 was not obvious
[3]
  cell cycle distribution: significantly increased the cell proportion in the G2/M phase and decreased the cell proportion in the G0/G1 and S phases

## GIGAVLHVLTTGLPALISWIHHHHQC(FAM)-NH2 [FAM-AAM-1]
[4]
  Pearson's correlation coefficients (r) between FAM-AAM-1 and LysoTracker Red: r-values became gradually low over time
[2]; serum-free medium, pH 7.4 or 5.5
  cellular uptake of FAM-labeled peptides, confocal microscopy: higher cellular uptake in B16-F10 cells at pH 5.5 than that at pH 7.4

## melittin
[5]
  LDH release (membrane-lytic activity): strong release of LDH at both pH 7.4 and 5.5
[6]; 1 h, pH 7.4 and 5.5, PI 1 µg/ml, confocal
  PI uptake (PI-positive cells, membrane-disruptive activity): showed no obvious difference
[6]; pH 5.5, PI 1 µg/ml, images every 1 min for 30 min
  membrane-lytic behavior in time-lapse images: developed necrosis, including rounding, blebbing, swelling, and bursting
[7]
  short-term cytotoxicity against B16-F10 cells: high cytotoxicity to B16-F10 cells, even at 1.25 µM; also recorded: no obvious pH dependence
[8]
  hemolytic activity: extreme hemolytic activity

Source: PMC10900806 (Asian Journal of Pharmaceutical Sciences, 2024)
